In ChEMBL document CHEMBL4350961, “Discovery of Pyrrolo[3,2- d]pyrimidin-4-one Derivatives as a New Class of Potent and Cell-Active Inhibitors of P300/CBP-Associated Factor Bromodomain” (J Med Chem, 2019):
Activity calls are given as the source filed them.

What was measured:
[1] = target: Mitogen-activated protein kinase 13 (Homo sapiens) (UniProt O15264); assay: Inhibition of recombinant full-length human SAPK4 at 10 uM using myelin basic protein as substrate measured after 40 mins in presence of [gamma33P]ATP by scintillation counting method
[2] = target: Serine/threonine-protein kinase pim-3 (Homo sapiens) (UniProt Q86V86); assay: Inhibition of recombinant human Pim3 (2 to end residues) at 10 uM using RSRHSSYPAGT as substrate measured after 40 mins in presence of [gamma33P]ATP by scintillation counting method
[3] = target: Protein kinase C iota type (Homo sapiens) (UniProt P41743); assay: Inhibition of recombinant full-length human PKCiota at 10 uM using ERMRPRKRQGSVRRRV as substrate measured after 40 mins in presence of [gamma33P]ATP by scintillation counting method
[4] = target: LIM domain kinase 2 (Homo sapiens) (UniProt P53671); assay: Inhibition of recombinant human LIMK2 at 10 uM by radiometric method
[5] = tested on: Hepatocyte growth factor receptor (Homo sapiens), P08581 [M1250T]; assay: Inhibition of recombinant human MET A1209G/V1290L/M1268T mutant (974 to end residues) at 10 uM using KKKGQEEEYVFIE as substrate measured after 40 mins in presence of [gamma33P]ATP by scintillation counting method
[6] = target: Vascular endothelial growth factor receptor 1 (Homo sapiens) (UniProt P17948); assay: Inhibition of recombinant human Flt1 (783 to end residues) at 10 uM using KKKSPGEYVNIEFG as substrate measured after 40 mins in presence of [gamma33P]ATP by scintillation counting method
[7] = target: High affinity nerve growth factor receptor (Homo sapiens) (UniProt P04629); assay: Inhibition of human TrkA (440 to end residues) using KKKSPGEYVNIEFG as substrate measured after 40 mins in presence of [gamma33P]ATP by scintillation counting method
High affinity nerve growth factor receptor (Homo sapiens), sequence (P04629 33-796 limits assumed): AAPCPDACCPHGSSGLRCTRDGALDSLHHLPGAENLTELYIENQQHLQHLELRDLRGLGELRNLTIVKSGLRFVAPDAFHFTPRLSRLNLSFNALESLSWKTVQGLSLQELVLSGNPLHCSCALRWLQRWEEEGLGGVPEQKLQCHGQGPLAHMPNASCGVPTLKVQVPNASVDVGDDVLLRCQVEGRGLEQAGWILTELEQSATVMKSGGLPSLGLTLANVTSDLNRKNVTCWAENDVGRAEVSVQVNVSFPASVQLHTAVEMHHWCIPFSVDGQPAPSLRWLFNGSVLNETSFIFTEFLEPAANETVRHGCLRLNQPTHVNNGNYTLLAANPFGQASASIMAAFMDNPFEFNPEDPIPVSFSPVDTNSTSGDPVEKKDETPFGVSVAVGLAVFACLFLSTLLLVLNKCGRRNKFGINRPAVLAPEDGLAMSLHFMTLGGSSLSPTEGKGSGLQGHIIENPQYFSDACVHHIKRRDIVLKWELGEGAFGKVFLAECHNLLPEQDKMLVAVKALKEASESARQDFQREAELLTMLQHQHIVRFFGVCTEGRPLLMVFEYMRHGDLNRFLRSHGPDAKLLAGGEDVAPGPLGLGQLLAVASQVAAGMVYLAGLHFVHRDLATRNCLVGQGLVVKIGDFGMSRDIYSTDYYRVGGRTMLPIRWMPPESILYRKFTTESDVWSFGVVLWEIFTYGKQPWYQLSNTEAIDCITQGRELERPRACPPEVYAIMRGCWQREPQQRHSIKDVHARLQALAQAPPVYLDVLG

[8] = tested on: Macrophage colony-stimulating factor 1 receptor (Homo sapiens), P07333 [Y969C]; assay: Inhibition of recombinant human FMS Y969C mutant (538 to end residues) at 10 uM using EEEEYEEEEEEYYIIEEEEEEYEEEEEEYYEEEEEEKKKK as substrate measured after 40 mins in presence of [gamma33P]ATP by scintillation counting method
[9] = tested on: RAC-gamma serine/threonine-protein kinase (Homo sapiens), Q9Y243 [S472D]; assay: Inhibition of recombinant full-length human PKBgamma S472D mutant (117 to end residues) at 10 uM using GRPRTSSFAEGKK as substrate measured after 40 mins in presence of [gamma33P]ATP by scintillation counting method
RAC-gamma serine/threonine-protein kinase (Homo sapiens), Q9Y243 [S472D], sequence (Q9Y243 whole entry S472D): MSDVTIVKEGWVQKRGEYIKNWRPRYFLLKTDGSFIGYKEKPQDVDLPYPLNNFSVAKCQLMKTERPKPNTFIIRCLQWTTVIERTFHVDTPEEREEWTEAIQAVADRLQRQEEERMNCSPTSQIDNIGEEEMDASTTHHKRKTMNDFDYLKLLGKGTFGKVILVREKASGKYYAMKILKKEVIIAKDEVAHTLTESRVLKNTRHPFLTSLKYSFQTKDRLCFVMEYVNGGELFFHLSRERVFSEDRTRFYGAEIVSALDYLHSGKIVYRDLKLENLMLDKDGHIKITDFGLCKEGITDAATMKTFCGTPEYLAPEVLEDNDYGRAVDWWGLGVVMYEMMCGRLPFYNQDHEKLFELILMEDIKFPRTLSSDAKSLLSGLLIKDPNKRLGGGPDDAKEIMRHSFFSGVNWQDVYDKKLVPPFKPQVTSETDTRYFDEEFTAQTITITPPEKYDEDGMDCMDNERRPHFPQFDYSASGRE

[10] = target: Tyrosine-protein kinase Fyn (Homo sapiens) (UniProt P06241); assay: Inhibition of recombinant full-length human FYN at 10 uM using Cdc2 peptide as substrate measured after 40 mins in presence of [gamma33P]ATP by scintillation counting method
[11] = target: Casein kinase I isoform gamma-1 (Homo sapiens) (UniProt Q9HCP0); assay: Inhibition of recombinant human CK1gamma1 (25 to 355 residues) at 10 uM using KRRRALS(p)VASLPGL as substrate measured after 40 mins in presence of [gamma33P]ATP by scintillation counting method
[12] = tested on: Tyrosine-protein kinase receptor UFO (Homo sapiens), P30530 [Q764R]; assay: Inhibition of recombinant human AXL Q764R mutant (473 to end residues) at 10 uM using KKSRGDYMTMQIG as substrate measured after 40 mins in presence of [gamma33P]ATP by scintillation counting method
[13] = target: Activin receptor type-1 (Homo sapiens) (UniProt Q04771); assay: Inhibition of recombinant human ALK2 (142 to end residues) at 10 uM using casein as substrate measured after 40 mins in presence of [gamma33P]ATP by scintillation counting method
Activin receptor type-1 (Homo sapiens), sequence (Q04771 whole entry, the tested form may be a part): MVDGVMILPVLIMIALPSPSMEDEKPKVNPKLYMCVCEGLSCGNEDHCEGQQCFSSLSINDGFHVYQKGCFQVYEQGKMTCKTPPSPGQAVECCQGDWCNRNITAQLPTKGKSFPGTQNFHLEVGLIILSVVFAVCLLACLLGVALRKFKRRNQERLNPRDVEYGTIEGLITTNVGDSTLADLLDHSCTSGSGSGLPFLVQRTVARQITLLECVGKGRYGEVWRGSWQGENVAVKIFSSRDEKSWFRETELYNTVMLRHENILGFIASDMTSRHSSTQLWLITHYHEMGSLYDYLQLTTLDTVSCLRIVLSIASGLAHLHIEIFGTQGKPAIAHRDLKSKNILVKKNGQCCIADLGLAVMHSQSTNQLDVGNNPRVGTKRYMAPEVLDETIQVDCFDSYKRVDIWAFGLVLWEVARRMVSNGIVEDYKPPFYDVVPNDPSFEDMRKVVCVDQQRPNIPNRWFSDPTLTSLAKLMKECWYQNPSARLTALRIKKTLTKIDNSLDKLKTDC

[14] = target: Transcription initiation factor TFIID subunit 1 (Homo sapiens) (UniProt P21675); assay: Binding affinity to human partial length TAF1 bromodomain 2 (D1521 to D1656 residues) expressed in bacterial expression system at 1 uM by BROMOscan assay
Procedure, shortened: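 BROMOscan bromodomain cross-screen run by an outside service, compound at 1 µM against 32 recombinant bromodomains. Binding given as percent of control.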

[15] = target: Glycogen synthase kinase-3 alpha (Homo sapiens) (UniProt P49840); assay: Inhibition of recombinant human GSK3alpha (2 to end residues) at 10 uM using phospho GS2 peptide as substrate measured after 40 mins in presence of [gamma33P]ATP by scintillation counting method
Glycogen synthase kinase-3 alpha (Homo sapiens), sequence (P49840 2-483 limits assumed): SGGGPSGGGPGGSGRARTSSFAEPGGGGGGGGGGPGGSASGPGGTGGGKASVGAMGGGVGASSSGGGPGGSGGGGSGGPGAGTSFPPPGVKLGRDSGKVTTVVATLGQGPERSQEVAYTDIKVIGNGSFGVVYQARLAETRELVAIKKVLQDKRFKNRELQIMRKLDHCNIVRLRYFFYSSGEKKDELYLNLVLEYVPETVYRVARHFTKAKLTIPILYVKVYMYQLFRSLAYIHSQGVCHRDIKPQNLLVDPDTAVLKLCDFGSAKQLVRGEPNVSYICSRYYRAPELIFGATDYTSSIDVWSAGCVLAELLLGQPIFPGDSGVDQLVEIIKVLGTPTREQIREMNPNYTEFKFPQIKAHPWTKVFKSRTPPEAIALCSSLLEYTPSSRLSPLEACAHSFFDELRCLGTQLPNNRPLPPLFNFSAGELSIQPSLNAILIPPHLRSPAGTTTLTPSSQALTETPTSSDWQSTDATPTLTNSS

[16] = target: Calcium/calmodulin-dependent protein kinase type 1 (Homo sapiens) (UniProt Q14012); assay: Inhibition of recombinant human CaMK1 (2 to end residues) at 10 uM using calmodulin as substrate measured after 40 mins in presence of [gamma33P]ATP by scintillation counting method
Calcium/calmodulin-dependent protein kinase type 1 (Homo sapiens), sequence (Q14012 whole entry, looked up): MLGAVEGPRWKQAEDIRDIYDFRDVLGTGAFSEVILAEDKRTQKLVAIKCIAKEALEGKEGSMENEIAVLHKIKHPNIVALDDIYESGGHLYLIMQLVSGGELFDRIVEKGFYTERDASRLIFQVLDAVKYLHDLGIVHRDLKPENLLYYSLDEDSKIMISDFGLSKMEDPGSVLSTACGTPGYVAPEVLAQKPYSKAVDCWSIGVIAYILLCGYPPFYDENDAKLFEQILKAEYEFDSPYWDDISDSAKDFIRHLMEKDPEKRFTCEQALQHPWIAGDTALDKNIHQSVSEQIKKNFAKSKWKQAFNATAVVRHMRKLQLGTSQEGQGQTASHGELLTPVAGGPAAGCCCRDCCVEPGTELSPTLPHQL

[17] = AUC (0 to infinity) in Sprague-Dawley rat at 10 mg/kg, po administered via gavage by LC-MS/MS analysis; type: ADME, organism-based; set-up: dose 10 mg/kg, route oral, time infinity; details: in vivo
Procedure, shortened: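 Serial jugular blood samples taken at designated times and spun to plasma at 4 ℃. Plasma mixed with acetonitrile holding internal standard, then LC-MS/MS. Parameters from noncompartmental fitting.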

[18] = target: Serine/threonine-protein kinase Nek11 (Homo sapiens) (UniProt Q8NG66); assay: Inhibition of recombinant full-length human NEK11 at 10 uM using myelin basic protein as substrate measured after 40 mins in presence of [gamma33P]ATP by scintillation counting method
[19] = target: Serine/threonine-protein kinase PAK 4 (Homo sapiens) (UniProt O96013); assay: Inhibition of recombinant human PAK4 (295 to end residues) at 10 uM using myelin basic protein as substrate measured after 40 mins in presence of [gamma33P]ATP by scintillation counting method
[20] = target: Calcium/calmodulin-dependent protein kinase type 1G (Homo sapiens) (UniProt Q96NX5); assay: Inhibition of human CaMK1gamma
Calcium/calmodulin-dependent protein kinase type 1G (Homo sapiens), sequence (Q96NX5 whole entry): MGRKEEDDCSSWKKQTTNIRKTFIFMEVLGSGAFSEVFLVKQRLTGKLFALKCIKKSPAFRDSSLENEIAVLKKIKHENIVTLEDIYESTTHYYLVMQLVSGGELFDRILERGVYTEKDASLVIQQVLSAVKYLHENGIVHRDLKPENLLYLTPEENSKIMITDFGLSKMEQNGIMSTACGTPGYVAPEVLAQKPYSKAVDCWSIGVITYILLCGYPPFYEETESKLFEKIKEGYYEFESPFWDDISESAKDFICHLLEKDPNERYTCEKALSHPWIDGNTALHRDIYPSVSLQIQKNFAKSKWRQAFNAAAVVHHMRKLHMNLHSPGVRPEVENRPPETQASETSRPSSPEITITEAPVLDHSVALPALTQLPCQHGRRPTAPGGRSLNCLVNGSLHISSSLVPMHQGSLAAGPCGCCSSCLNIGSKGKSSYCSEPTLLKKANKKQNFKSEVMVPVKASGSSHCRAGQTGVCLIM
Procedure, shortened: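 Kinase panel of 422 kinases screened by Eurofins KinaseProfiler at a single test-compound concentration of 10 µM.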

[21] = species on record: Mus musculus; assay: Inhibition of recombinant full-length mouse PI3K p110alpha/p85alpha H1047R mutant at 10 uM using phosphatidylinositol-4, 5-bisphosphate as substrate measured after 40 mins by HTRF assay
[22] = target: Platelet-derived growth factor receptor alpha (Homo sapiens) (UniProt P16234); assay: Inhibition of recombinant human PDGFRalpha (550 to end residues) at 10 uM using poly(Glu, Tyr) 4:1 as substrate measured after 40 mins in presence of [gamma33P]ATP by scintillation counting method
Platelet-derived growth factor receptor alpha (Homo sapiens), sequence (P16234 whole entry): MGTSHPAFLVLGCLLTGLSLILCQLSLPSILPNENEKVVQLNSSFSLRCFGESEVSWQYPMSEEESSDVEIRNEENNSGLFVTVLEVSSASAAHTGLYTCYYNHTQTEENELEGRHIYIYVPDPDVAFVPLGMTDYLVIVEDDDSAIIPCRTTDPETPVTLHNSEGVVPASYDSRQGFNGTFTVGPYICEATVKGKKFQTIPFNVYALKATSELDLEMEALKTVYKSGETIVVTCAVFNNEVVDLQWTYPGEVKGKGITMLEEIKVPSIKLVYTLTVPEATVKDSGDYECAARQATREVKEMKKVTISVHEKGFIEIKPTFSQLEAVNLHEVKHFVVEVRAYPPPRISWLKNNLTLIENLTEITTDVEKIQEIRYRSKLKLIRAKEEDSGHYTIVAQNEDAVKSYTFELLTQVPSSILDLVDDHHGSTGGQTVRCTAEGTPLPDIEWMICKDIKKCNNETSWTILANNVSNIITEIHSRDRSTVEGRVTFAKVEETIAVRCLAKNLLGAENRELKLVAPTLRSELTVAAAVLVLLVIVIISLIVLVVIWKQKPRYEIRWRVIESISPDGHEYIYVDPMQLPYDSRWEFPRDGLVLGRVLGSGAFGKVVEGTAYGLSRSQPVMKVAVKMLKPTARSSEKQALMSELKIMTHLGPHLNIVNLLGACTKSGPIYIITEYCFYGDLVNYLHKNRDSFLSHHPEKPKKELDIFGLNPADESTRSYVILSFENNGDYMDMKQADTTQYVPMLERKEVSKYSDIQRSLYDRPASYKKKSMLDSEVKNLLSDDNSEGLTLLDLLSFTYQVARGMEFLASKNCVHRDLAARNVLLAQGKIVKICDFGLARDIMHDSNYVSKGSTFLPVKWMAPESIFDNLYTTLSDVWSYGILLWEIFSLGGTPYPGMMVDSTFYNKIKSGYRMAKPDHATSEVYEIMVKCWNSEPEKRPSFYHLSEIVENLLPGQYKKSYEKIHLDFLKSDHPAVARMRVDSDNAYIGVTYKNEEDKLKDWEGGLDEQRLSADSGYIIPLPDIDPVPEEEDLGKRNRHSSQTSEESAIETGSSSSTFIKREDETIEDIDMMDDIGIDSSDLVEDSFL

[23] = tested on: CDK18/Cyclin Y (Homo sapiens), Q07002+Q8ND76 [T166M]; assay: Inhibition of recombinant full length human cyclinY/CDK18 T166M mutant at 10 uM using YRRAAVPPSPSLS as substrate measured after 40 mins in presence of [gamma33P]ATP by scintillation counting method; type: protein-complex assay
[24] = target: Serine/threonine-protein kinase ICK (Homo sapiens) (UniProt Q9UPZ9); assay: Inhibition of recombinant human ICK (1 to 312 residues) at 10 uM using RRRFRPASPLRGPPK as substrate measured after 40 mins in presence of [gamma33P]ATP by scintillation counting method
Serine/threonine-protein kinase ICK (Homo sapiens), sequence (Q9UPZ9 whole entry, the tested form may be a part): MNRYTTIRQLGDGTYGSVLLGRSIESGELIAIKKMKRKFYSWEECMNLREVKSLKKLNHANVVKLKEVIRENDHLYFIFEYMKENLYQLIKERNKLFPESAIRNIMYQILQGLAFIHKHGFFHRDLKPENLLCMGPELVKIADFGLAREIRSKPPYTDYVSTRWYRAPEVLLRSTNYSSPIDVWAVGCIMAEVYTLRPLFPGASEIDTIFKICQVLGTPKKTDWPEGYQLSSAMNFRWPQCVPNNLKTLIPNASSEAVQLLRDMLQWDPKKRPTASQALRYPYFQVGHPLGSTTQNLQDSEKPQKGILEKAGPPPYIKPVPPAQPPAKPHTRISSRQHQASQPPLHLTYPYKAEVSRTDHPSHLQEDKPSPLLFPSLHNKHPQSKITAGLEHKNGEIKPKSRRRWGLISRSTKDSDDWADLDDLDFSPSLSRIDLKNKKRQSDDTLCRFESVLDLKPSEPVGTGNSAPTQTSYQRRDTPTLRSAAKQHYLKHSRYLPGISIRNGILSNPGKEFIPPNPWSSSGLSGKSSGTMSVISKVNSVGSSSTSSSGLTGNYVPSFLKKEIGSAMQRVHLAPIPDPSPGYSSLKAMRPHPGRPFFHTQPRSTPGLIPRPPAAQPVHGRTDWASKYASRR

CN1C[C@H](Nc2nc3cc[nH]c3c(=O)n2C)C[C@H](c2ccc3c(c2)OCCO3)C1
2490 ng·h/mL: AUC(0-inf) [17]
inactive: inhibition [1] | inhibition [2] | inhibition [3] | inhibition [4] | inhibition [5] | inhibition [6] | inhibition [7] | inhibition [8] | inhibition [9] | inhibition [10] | inhibition [11] | inhibition [12] | inhibition [13] | Activity [14] | inhibition [15] | inhibition [16] | inhibition [18] | inhibition [19] | inhibition [20] | inhibition [21] | inhibition [22] | inhibition [23] | inhibition [24]
